Screens: PubChem BioAssay, Broad Institute
The sample as a whole holds a higher share of hits than the screen did.
YB-1 expression – YB-1 expression inhibition; delta delta Cp (YB-1 minus CDIP) (no concentration beside the values); AID 434959; hit rate 0.37% among 30,000; U2OS, qRT-PCR YB-1 vs CDIP delta delta Cp, 16 h; hits give high values; zero = DMSO, each unit about twofold;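 active means delta delta Cp rounded down to an integer at or above 3, about 3 SD of DMSO wells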;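 further: higher means less YB-1 transcript or more CDIP transcript relative to DMSO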
T cruzi HTS – blocks T. cruzi growth inside host cells | activity score (inhibition), % at 5.01 µM | hit rate 4.9% among 22,000 | AID 651903 | intracellular Trypanosoma cruzi in host cells, plate reader; in the data active means activity score above about 55%;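 further: parasites and compound incubated about four days before reading; 0% = median of neutral control wells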
INS-1E ATP HTS – rescue of cytokine-induced death in INS-1E beta cells; INS-1E cytokine-induced death, ATP luminescence, 48 h; normalised: neutral wells 0, positive control 100; protection from cytokine-induced ATP loss, % at 10 µM; hit rate 0.1% among 20,000; AID 488910;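 active means mean replicate protection from cytokine-induced ATP loss at least 50% and at least 75% of replicates each reaching 50%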
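Test system: INS-1E rat cells | Quantity: 8000 cells per well | Medium: Phenol-red-free RPMI with 5% fetal bovine serum | Reagent: Cytokine cocktail of IFN-γ, TNF-α and IL-1β | Doses: One compound concentration, pin transfer | Timing: 48 h co-treatment, 10 min post-lysis read | Technique: Luminescent ATP assay (CellTiter-Glo)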
* marks the source's active call; other numbers are inactive results; x = not tested or not shown.

SMILES | YB-1 expression | T cruzi HTS | INS-1E ATP HTS
Cc1ccc(NC(=O)c2ccc3c(=O)n(Cc4ccco4)c(=S)[nH]c3c2)cc1Cl | -0.2 | x | x
COc1ccc(NC(=O)Nc2ccc3c(c2)C(=O)N([C@H](C)CO)C[C@H](C)[C@H](CN(C)S(=O)(=O)c2ccc(OC)cc2)OCCCC[C@@H](C)O3)cc1 | 0.64 | -3 | -1
O=C(N/N=C/c1cccc(O)c1O)c1ccccn1 | -0.45 | 29 | -55
C[C@@H]1O[C@@H](O[C@H]2[C@H](O)[C@@H](O)[C@H](OC[C@H]3O[C@@H](OC(=O)[C@]45CCC(C)(C)CC4C4=CCC6[C@@]7(C)CC[C@H](O)C(C)(C)C7CC[C@@]6(C)[C@]4(C)CC5)[C@H](O)[C@@H](O)[C@@H]3O)O[C@@H]2CO)[C@H](O)[C@H](O)[C@H]1O (some centres undefined) | 1.6 | x | x
C[C@H](CO)N1C[C@H](C)[C@H](CN(C)Cc2ccc(C(=O)O)cc2)Oc2ccc(NC(=O)Nc3cccc4ccccc34)cc2CC1=O | -0.47 | 2 | 5
C[C@@H]1CN([C@@H](C)CO)C(=O)c2cccc(NC(=O)c3nc4ccccc4s3)c2O[C@@H]1CN(C)Cc1ccccc1 | 0.45 | 36 | -49
C[C@@H]1CN([C@H](C)CO)C(=O)Cc2cc(NC(=O)Nc3ccccc3)ccc2O[C@H]1CN(C)Cc1ccc(Oc2ccccc2)cc1 | 0.091 | 49 | -46
C[C@H]1CN([C@@H](C)CO)C(=O)CCCn2nncc2CO[C@@H]1CN(C)S(=O)(=O)c1ccc(Oc2ccccc2)cc1 | -0.58 | 73* | 2
C[C@@H]1CN([C@H](C)CO)C(=O)Cc2cc(NS(=O)(=O)c3ccccc3)ccc2O[C@@H]1CN(C)Cc1ccc(-c2ccccc2)cc1 | -0.4 | 71* | -26
Cc1cc(=O)c2c(O)c(C)c(O)cc2o1 | -0.045 | x | x
N#CCSc1nc2cc(C(=O)NCc3ccccc3)ccc2c(=O)n1CCc1ccccc1 | -0.058 | x | x
CC(C)S(=O)(=O)c1csc(NC(=O)Nc2cc(C(F)(F)F)cc(C(F)(F)F)c2)c1Cl | -0.28 | x | x
Cc1ccc(S(=O)(=O)Nc2ccc3c(c2)C(=O)N([C@@H](C)CO)C[C@@H](C)[C@H](CN(C)C(=O)Nc2ccc(C(F)(F)F)cc2)O3)cc1 | 0.2 | 7 | -8
C[C@@H]1CN([C@H](C)CO)C(=O)Cc2cc(NS(=O)(=O)c3ccc(Cl)cc3)ccc2O[C@H]1CN(C)Cc1ccc(Oc2ccccc2)cc1 | -0.14 | 64* | -11
OC(COc1ccc(F)cc1)(c1ccc(Cl)cc1)c1ccc(Cl)cc1 | -0.37 | x | x
Cc1noc(C)c1S(=O)(=O)Nc1ccc2c(c1)CC(=O)N([C@H](C)CO)C[C@H](C)[C@H](CN(C)Cc1ccc(C(=O)Nc3ccccc3N)cc1)O2 | -0.42 | 76* | 34
C[C@H]1CN([C@@H](C)CO)C(=O)c2cc(NS(=O)(=O)c3ccc(F)cc3)ccc2O[C@@H]1CN(C)Cc1ccc(Oc2ccccc2)cc1 | -0.49 | 69* | -16
CCCN(CCC)S(=O)(=O)c1ccc(C(=O)NN)cc1 | -0.58 | x | x
COc1ccc(C(=O)N(CC#N)CC#N)cc1 | -0.069 | x | x
C[C@@H]1CCCCO[C@@H](CN(C)CC2CCCCC2)[C@@H](C)CN([C@H](C)CO)C(=O)c2cc(NC(=O)Nc3ccc(C(F)(F)F)cc3)ccc2O1 | -0.28 | 73* | -12
C[C@H](CO)N1C[C@H](C)[C@H](CN(C)Cc2ccc(-c3ccccc3)cc2)Oc2c(NC(=O)C3CC3)cccc2C1=O | 0.034 | -13 | -25
COc1cc(CCC(O)CC(O)CCc2ccc(O)c(O)c2)ccc1O (centres undefined) | -0.18 | x | x
C[C@@H]1CN([C@@H](C)CO)C(=O)Cc2cc(NS(=O)(=O)c3ccc(Cl)cc3)ccc2O[C@@H]1CN(C)Cc1ccc(Cl)c(Cl)c1 | 0.3 | 61* | -17
C=CCC1OC(=O)CCNC(=O)C(C)N(C)C(=O)C(C(C)C)N(C)C(=O)C(C(C)CC)NC(=O)C2CCCN2C1=O (centres undefined) | -0.43 | x | x
[N-]=[N+]=NCc1ccccc1C[C@@]1(C(=O)NCC(O)CO)N=C(c2ccc(OCCCO)cc2)O[C@@H]1c1ccccc1 (some centres undefined) | 9.1* | x | x
C[C@@H]1CCCCO[C@H](CN(C)Cc2ccc(C(F)(F)F)cc2)[C@@H](C)CN([C@H](C)CO)C(=O)c2cc(NC(=O)Nc3cccc4ccccc34)ccc2O1 | 0.075 | 74* | -4
C[C@H]1CN([C@@H](C)CO)C(=O)c2cccc(NC(=O)c3nc4ccccc4s3)c2O[C@@H]1CN(C)C(=O)Nc1ccc(C(F)(F)F)cc1 | -0.17 | 74* | -12
C[C@H]1CN([C@@H](C)CO)C(=O)c2cc(NC(=O)Nc3ccccc3)ccc2O[C@H]1CN(C)Cc1ccc(C(=O)Nc2ccccc2N)cc1 | 0.42 | 54 | -7
